From ChEMBL document CHEMBL1138123, “Design, synthesis, and biological evaluation of pyrrolo[2,1-c][1,4]benzodiazepine and indole conjugates as anticancer agents” (2006)
The source made the active and inactive calls. The rule behind the calls is not given here.

Columns and labels:
[1] = test system: Nucleic Acid; assay: Inhibition of cleavage activity of restriction endonuclease BamH1; type: nucleic-acid assay
In short: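 pBR322 plasmid DNA (0.5 μg) preincubated with compound at 5 μM in restriction buffer pH 7.5 plus BSA 0.1 mg/mL, 37 °C for 1 h. Excess BamHI (20 units) then added, 37 °C for a further 1 h, stopped at 65 °C for 20 min. Products run on 1.0% agarose in TAE at 100 V for 2 h and stained with ethidium bromide. Supercoiled/open-circular and fully linearized DNA run as controls.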

[2] = test system: A2058; assay: Apoptotic effect on A2058 cells by measuring hypodiploid DNA content after 18 hrs exposure to 5 uM; type: functional, Homo sapiens
In short: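 A2058 human melanoma cells kept at 37 °C in 5% CO2 and passaged with 5 mM EDTA. Exposed to agent at 5 μM for 18 h, trypsinized, fixed 30 min in ice-cold 70% ethanol, and treated with RNase A (1 mg/mL) at 37 °C for 30 min. Stained with PI for 30 min at room temperature in the dark. DNA content read by flow cytometry on 10 000 events, reported as the percentage of cells in the sub-G1 region.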

[3] = test system: A2058; assay: Accumulation of A2058 cells in G1 phase as a measure for cell cycle arrest at 4 uM; type: functional, Homo sapiens
In short: (§1)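 Human melanoma A2058 cells exposed to graded concentrations (0–4 μM) for 24 h, DMSO as control. Cells collected by trypsinization, fixed in ice-cold 70% ethanol 30 min, treated with 1 mg/mL RNase A at 37 °C 30 min, then stained with propidium iodide/citrate/Triton X-100 at room temperature 30 min in the dark. DNA content of 10 000 events read by flow cytometry; G1, S and G2/M fractions gated from histograms.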

[4] = test system: A2058; assay: Accumulation of A2058 cells in S phase as a measure for cell cycle arrest at 1 uM; type: functional, Homo sapiens; in short: as §1
[5] = test system: A2058; assay: Accumulation of A2058 cells in S phase as a measure for cell cycle arrest at 2 uM; type: functional, Homo sapiens; in short: as §1
[6] = test system: A2058; assay: Accumulation of A2058 cells in S phase as a measure for cell cycle arrest at 4 uM; type: functional, Homo sapiens; in short: as §1
[7] = test system: A2058; assay: Accumulation of A2058 cells in G1 phase as a measure for cell cycle arrest at 2 uM; type: functional, Homo sapiens; in short: as §1
[8] = test system: A2058; assay: Accumulation of A2058 cells in G1 phase as a measure for cell cycle arrest at 1 uM; type: functional, Homo sapiens; in short: as §1
[9] = test system: A2058; assay: Accumulation of A2058 cells in G2/M phase as a measure for cell cycle arrest at 4 uM; type: functional, Homo sapiens; in short: as §1
[10] = test system: A2058; assay: Accumulation of A2058 cells in G2/M phase as a measure for cell cycle arrest at 1 uM; type: functional, Homo sapiens; in short: as §1
[11] = test system: A2058; assay: Apoptotic effect on A2058 cells by propidium iodide staining and Annexin V-FITC conjugate at 2 uM; type: functional, cell-based; details: Homo sapiens
In short: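 A2058 cells given graded concentrations for 24 h, then 10^6 cells per sample labelled with annexin V–FITC together with propidium iodide and analysed by two-parameter flow cytometry. Percentage of annexin V-positive cells reported per concentration.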

[12] = test system: A2058; assay: Accumulation of A2058 cells in G2/M phase as a measure for cell cycle arrest at 2 uM; type: functional, Homo sapiens; in short: as §1
[13] = test system: SN12C; assay: Antiproliferative activity against SN12C Renal cancer cells; type: functional; details: Homo sapiens
[14] = test system: M14; assay: Antiproliferative activity against M14 melanoma cancer cells; type: functional; details: Homo sapiens
[15] = test system: UACC-62; assay: Antiproliferative activity against UACC62 melanoma cancer cells; type: functional; details: Homo sapiens
[16] = test system: RXF 393; assay: Antiproliferative activity against RXF393 Renal cancer cells; type: functional; details: Homo sapiens
[17] = test system: SF-268; assay: Antiproliferative activity against SF268 CNS cancer cells; type: functional; details: Homo sapiens

Structure (SMILES)	Activity [1]	Activity [2] [%]	GI50 [13] [µM]	GI50 [14] [µM]	GI50 [15] [µM]	other results
COc1cc2c(cc1OCCCCNC(=O)c1cc3ccccc3[nH]1)N=C[C@@H]1CCCN1C2=O	Active	46.8	–	–	–	–
COc1cc2c(cc1OCCCCCCNC(=O)c1cc3ccccc3[nH]1)N=C[C@@H]1CCCN1C2=O	Active	50.6	–	–	–	Activity [3]: 29.2%; Activity [4]: 15.2%; Activity [5]: 25.2%; Activity [6]: 42.8%; Activity [7]: 25.7%; Activity [8]: 41.1%; Activity [9]: 12.5%; Activity [10]: 42.5%; Activity [11]: Active; Activity [12]: 47.7%
COc1cc2c(cc1OCCCNC(=O)c1cc3ccccc3[nH]1)N=C[C@@H]1CCCN1C2=O	Active	46.8	0.41	0.173	0.203	GI50 [16]: 0.025 µM; GI50 [17]: 0.027 µM
COc1cc2c(cc1OCCCCCNC(=O)c1cc3ccccc3[nH]1)N=C[C@@H]1CCCN1C2=O	–	2.9	–	–	–	–
COc1cc2c(cc1OC(=O)c1cc3ccccc3[nH]1)N=C[C@@H]1CCCN1C2=O	–	38.5	0.21	0.162	0.29	–
COc1cc2c(cc1O)N=C[C@@H]1CCCN1C2=O	–	45	–	–	–	–
